From ChEMBL document CHEMBL2086245, “Micelles catalyzed chemo- and regio-selective one pot and one step synthesis of 2,3,5,6-tetrakis(alkyl and arylsulfanyl)-1,4-benzoquinones and 2,5-diaminosubstituted-1,4-benzoquinones "In-Water" and their biological evaluation as antibacterial and antifungal agents” (Eur J Med Chem, 2012)
In brackets after ≈: the same amount, converted by molar mass.

Legend:
Type in all cases: functional
Klebsiella pneumoniae = experiment: Antibacterial activity against Klebsiella pneumoniae ATCC 27736 after 24 hrs by broth microdilution method
Method in brief: (§1)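 NCCLS broth microdilution in Mueller-Hinton broth, 96-well plates. Initial inoculum 1-5 × 10^3 cells/mL. Incubated in a moist chamber at 35 °C for 24 h, then absorbance read at 492 nm. MIC taken as the concentration giving 90% growth inhibition relative to the growth control.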

Sporothrix schenckii = experiment: Antifungal activity against Sporothrix schenckii after 72 hrs by broth microdilution method
Method in brief: (§2)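 NCCLS broth microdilution in MOPS-buffered RPMI 1640, 96-well plates. Inoculum 1-5 × 10^3 cells/mL, moist chamber, 35 °C. Absorbance at 492 nm read at 48 h (C. albicans, C. parapsilosis), 72 h (C. neoformans, S. schenckii, A. fumigatus) or 96 h (T. mentagrophytes). MIC defined as 90% growth inhibition versus growth control.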

Candida albicans = experiment: Antifungal activity against Candida albicans after 48 hrs by broth microdilution method; method in brief: as §2
Pseudomonas aeruginosa = experiment: Antibacterial activity against Pseudomonas aeruginosa ATCC BAA-427 after 24 hrs by broth microdilution method; method in brief: as §1
Candida parapsilosis = experiment: Antifungal activity against Candida parapsilosis ATCC 22019 after 48 hrs by broth microdilution method; settings: Lodderomyces parapsilosis, ATCC 22019, 48 h; method in brief: as §2
Staphylococcus aureus = experiment: Antibacterial activity against Staphylococcus aureus ATCC 25923 after 24 hrs by broth microdilution method; method in brief: as §1
Escherichia coli = experiment: Antibacterial activity against Escherichia coli ATCC 9637 after 24 hrs by broth microdilution method; method in brief: as §1
Cryptococcus neoformans = experiment: Antifungal activity against Cryptococcus neoformans after 72 hrs by broth microdilution method; method in brief: as §2
[1] = system: Trichophyton mentagrophytes; experiment: Antifungal activity against Trichophyton mentagrophytes after 96 hrs by broth microdilution method; method in brief: as §2
Aspergillus fumigatus = experiment: Antifungal activity against Aspergillus fumigatus after 72 hrs by broth microdilution method; method in brief: as §2

Compound | MIC (Klebsiella pneumoniae; ATCC 27736, 24 h) [µg/mL] | MIC (Sporothrix schenckii) [µg/mL] | MIC (Candida albicans) [µg/mL] | MIC (Pseudomonas aeruginosa; ATCC BAA-427, 24 h) [µg/mL] | MIC (Candida parapsilosis) [µg/mL] | MIC (Staphylococcus aureus; ATCC 25923, 24 h) [µg/mL] | MIC (Escherichia coli; ATCC 9637, 24 h) [µg/mL] | MIC (Cryptococcus neoformans) [µg/mL] | MIC [1] [µg/mL] | MIC (Aspergillus fumigatus) [µg/mL] | MIC (Klebsiella pneumoniae) [µg/mL] | MIC (Pseudomonas aeruginosa) [µg/mL] | MIC (Staphylococcus aureus) [µg/mL] | MIC (Escherichia coli) [µg/mL]
O=C1C(Cl)=C(Sc2ccccc2)C(=O)C(Cl)=C1Sc1ccccc1 | > 50 | 50 (≈ 127 µM) | 25 (≈ 63.6 µM) | > 50 | 25 (≈ 63.6 µM) | 50 (≈ 127 µM) | > 50 | 25 (≈ 63.6 µM) | 50 (≈ 127 µM) | > 50 |  |  |  | 
O=C1C(Cl)=C(Sc2cccc3ccccc23)C(=O)C(Sc2cccc3ccccc23)=C1Sc1cccc2ccccc12 | > 50 | 50 (≈ 81 µM) | 25 (≈ 40.5 µM) | > 50 | 12.5 (≈ 20.3 µM) | 12.5 (≈ 20.3 µM) | > 50 | 25 (≈ 40.5 µM) | 50 (≈ 81 µM) | > 50 |  |  |  | 
O=C1C(Sc2ccccc2)=C(Sc2ccccc2)C(=O)C(Sc2ccccc2)=C1Sc1ccccc1 | > 50 | 1.56 (≈ 2.88 µM) | 12.5 (≈ 23.1 µM) | > 50 | 6.25 (≈ 11.6 µM) | > 50 | > 50 | 12.5 (≈ 23.1 µM) | 0.78 (≈ 1.44 µM) | 50 (≈ 92.5 µM) |  |  |  | 
Nc1nc(=O)[nH]cc1F [FLUCYTOSINE] |  | > 32 | 0.25 (≈ 1.94 µM) |  | 0.13 (≈ 1.01 µM) |  |  | 0.13 (≈ 1.01 µM) | > 32 | > 32 |  |  |  | 
Cc1ccc(SC2=C(Cl)C(=O)C(Sc3ccc(C)cc3)=C(Cl)C2=O)cc1 | > 50 | 50 (≈ 119 µM) | 25 (≈ 59.3 µM) | > 50 | 25 (≈ 59.3 µM) | 50 (≈ 119 µM) | > 50 | 25 (≈ 59.3 µM) | 50 (≈ 119 µM) | > 50 |  |  |  | 
O=C1C(Cl)=C(Sc2ccccc2)C(=O)C(Sc2ccccc2)=C1Sc1ccccc1 | > 50 | 50 (≈ 107 µM) | 25 (≈ 53.5 µM) | > 50 | 25 (≈ 53.5 µM) | 50 (≈ 107 µM) | > 50 | 25 (≈ 53.5 µM) | 50 (≈ 107 µM) | > 50 |  |  |  | 
Cc1ccc(SC2=C(Sc3ccc(C)cc3)C(=O)C(Sc3ccc(C)cc3)=C(Sc3ccc(C)cc3)C2=O)cc1 | > 50 | 50 (≈ 83.8 µM) | 25 (≈ 41.9 µM) | > 50 | 25 (≈ 41.9 µM) | > 50 | > 50 | > 50 | > 50 | > 50 |  |  |  | 
O=C1C(Cl)=C(Sc2cccc3ccccc23)C(=O)C(Cl)=C1Sc1cccc2ccccc12 | > 50 | 50 (≈ 101 µM) | 25 (≈ 50.7 µM) | > 50 | 12.5 (≈ 25.3 µM) | 25 (≈ 50.7 µM) | > 50 | 25 (≈ 50.7 µM) | 50 (≈ 101 µM) | > 50 |  |  |  | 
O=C1C(Cl)=C(N2CCCCC2)C(=O)C(Cl)=C1N1CCCCC1 | > 50 | 25 (≈ 72.8 µM) | 25 (≈ 72.8 µM) | > 50 | 25 (≈ 72.8 µM) | > 50 | > 50 | 25 (≈ 72.8 µM) | 12.5 (≈ 36.4 µM) | > 50 |  |  |  | 
OC(Cn1cncn1)(Cn1cncn1)c1ccc(F)cc1F [FLUCONAZOLE] |  | 4 (≈ 13.1 µM) | 1 (≈ 3.27 µM) |  | 0.5 (≈ 1.63 µM) |  |  | 2 (≈ 6.53 µM) | 16 (≈ 52.2 µM) | > 32 |  |  |  | 
GENTAMICIN |  |  |  |  |  |  |  |  |  |  | 1.56 | 0.39 | 1.56 | 1.56
